Test results from article PMC6917914 (Nature chemical biology, 2019).
“Also recorded” adds a separate entry of the source.

Tests used:
RBM39RRM2-biotin = target: T1, RBM39RRM2-biotin (Homo sapiens, UniProt Q14498); assay: TR-FRET titration of BodipyFL-E7820 probe to RBM39RRM2-biotin; type: binding; conditions: probe titrated to RBM39RRM2-biotin
T1 sequence (Q14498 245-332): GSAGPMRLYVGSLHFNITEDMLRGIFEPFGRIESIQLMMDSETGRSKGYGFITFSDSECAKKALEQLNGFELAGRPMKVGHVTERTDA
How it was run: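 RBM39RRM2 was Avi-tagged and biotinylated in vitro with BirA, then gel-filtered. It was mixed with 2 nM terbium-streptavidin in Tris pH 8.0/NaCl/Pluronic F-68/BSA buffer. Increasing BodipyFL-E7820 probe was added at 2% DMSO, 15 min room temperature. The 520/490 nm ratio without protein was subtracted, and KD came from a one-site specific-binding fit. Three independent replicates.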

DCAF15 = DCAF15 (Homo sapiens, UniProt Q66K64); assay: TR-FRET competition assay: displacement of BodipyFL-E7820 from DCAF15; type: binding; conditions: for DCAF15 binding, in words: relative to E7820

compound binding to RBM39 (RBM39RRM2-biotin) | Ki (DCAF15) [µM] | SMILES | DCAF15 binding, in words (DCAF15)
only observed for DDB1ΔB-DCAF15biotin | – | Cc1cc(C)n2c1C=C1C=CC(CCC(=O)NCCCCCCOc3ccc(S(=O)(=O)Nc4ccc(C)c5c(C#N)c[nH]c45)cc3C#N)=[N+]1[B-]2(F)F [BodipyFL-E7820, N-(6-(2-cyano-4-(N-(3-cyano-4-methyl-1H-indol-7-yl)sulfamoyl)phenoxy)hexyl)-3-(5,5-difluoro-7,9-dimethyl-5H-5λ^4,6λ^4-dipyrrolo[1,2-c:2',1'-f][1,3,2]diazaborinin-3-yl)propanamide] | –
– | – | N#Cc1cccc(S(=O)(=O)Nc2cccc3c(C#N)c[nH]c23)c1 [desmethyl-E7820] | significant loss of DCAF15 binding
– | > 50 | NS(=O)(=O)c1ccc(S(=O)(=O)Nc2cccc3c(Cl)c[nH]c23)cc1 [indisulam] | significant loss of DCAF15 binding; also recorded: significant loss in affinity for DCAF15
